{"data": "Measurements pooled from the literature", "target": "Myotonin-protein kinase (DMPK, Homo sapiens, UniProt Q09013)", "Sequence (Q09013 1-629, as in one of the studies)": "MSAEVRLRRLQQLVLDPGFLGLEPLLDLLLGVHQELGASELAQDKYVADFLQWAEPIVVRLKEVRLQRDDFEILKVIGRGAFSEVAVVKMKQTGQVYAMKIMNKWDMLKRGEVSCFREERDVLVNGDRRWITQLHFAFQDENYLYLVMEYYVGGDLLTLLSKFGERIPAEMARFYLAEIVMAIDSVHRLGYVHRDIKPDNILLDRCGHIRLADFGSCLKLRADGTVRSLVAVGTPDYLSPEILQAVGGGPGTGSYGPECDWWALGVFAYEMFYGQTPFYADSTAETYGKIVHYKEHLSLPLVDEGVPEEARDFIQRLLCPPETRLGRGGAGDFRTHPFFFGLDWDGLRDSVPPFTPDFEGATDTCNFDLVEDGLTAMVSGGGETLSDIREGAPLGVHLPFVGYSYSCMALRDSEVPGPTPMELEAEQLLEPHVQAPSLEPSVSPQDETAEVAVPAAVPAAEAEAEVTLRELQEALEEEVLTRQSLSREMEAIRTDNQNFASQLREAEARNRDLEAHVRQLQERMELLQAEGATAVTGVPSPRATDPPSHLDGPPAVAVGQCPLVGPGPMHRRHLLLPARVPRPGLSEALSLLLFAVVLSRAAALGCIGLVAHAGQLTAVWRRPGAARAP", "note": "Compare with care: the assays were run in different laboratories."}
{"Structure (SMILES)": "C1=C/COCc2cc(ccc2OCCN2CCCC2)Nc2nccc(n2)-c2cccc(c2)COC/1", "effect on": "binding", "concentration": "0.1 µM", "endpoint": "remaining binding", "value": "100%"}
{"Structure (SMILES)": "C=CC(=O)N1CCC([C@@H]2CCNc3c(C(N)=O)c(-c4ccc(Oc5ccccc5)cc4)nn32)CC1", "effect on": "enzyme activity", "mode": "inhibitor", "concentration": "1 µM", "endpoint": "inhibition", "value": "10%"}
{"Structure (SMILES)": "COc1ccc2[nH]c3c4[nH]c5ccc(OC)cc5c4c4c(c3c2c1)C(=O)NC4=O", "effect on": "binding", "technique": "competition with immobilised ligand", "concentration": "1 µM", "endpoint": "remaining binding", "value": "56%"}
{"Structure (SMILES)": "C=CC(=O)N1CCC[C@@H](n2nc(-c3ccc(Oc4ccccc4)cc3)c3c(N)ncnc32)C1", "effect on": "enzyme activity", "mode": "inhibitor", "concentration": "1 µM", "endpoint": "inhibition", "value": "1%"}
{"Structure (SMILES)": "Cc1ccc(NC(=O)c2ccnc(C(F)(F)F)c2)cc1-c1cc(OCCO)nc(N2CCOCC2)c1", "effect on": "binding", "technique": "competition with immobilised ligand", "concentration": "1 µM", "endpoint": "remaining binding", "value": "100%"}
{"Structure (SMILES)": "COc1ccc2oc(-c3ccc4nc(N)oc4c3)c/c(=N\\c3ccccc3NC(=O)CCN)c2c1", "effect on": "binding", "concentration": "1 µM", "endpoint": "remaining binding", "value": "102%"}
{"Structure (SMILES)": "CCCCC(=O)Nc1ccc(-c2ccc3ncn(CCC)c(=O)c3c2)cn1", "effect on": "binding", "technique": "competition with immobilised ligand", "concentration": "0.5 µM", "endpoint": "remaining binding", "value": "83%"}
{"Structure (SMILES)": "CC(C)S(=O)(=O)c1ccc2nccc(Nc3ccc4sc(C5CCCC5)nc4c3)c2c1", "effect on": "enzyme activity", "mode": "inhibitor", "concentration": "1 µM", "endpoint": "activity vs control", "value": "80%"}
